The target in experiment [1] is Renin (Sus scrofa). The experiment can be described thus: Inhibition of renin was measured using hog kidney renin and the radiolabeled synthetic substrate, H-Ile-His-Pro-Phe-His-Leu-[14C]Leu-Val-Tyr-Ser-OH.
Experiment [2] concerns the target Pepsin A (Sus scrofa, UniProt P00791). The experiment can be described thus: Pepsin inhibition was measured using the synthetic heptapeptide substrate Phe-Gly-His-Phe-(N02)-Phe-Ala- Phe-OMe. The method, boiled down:
(§1)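 Nitrophenylalanine-containing heptapeptide substrate hydrolysis by pepsin; run at five substrate and three inhibitor concentrations per analogue, with Ki calculated by a previously described method.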

Experiment [3] deals with Pepsin A (Homo sapiens, UniProt P0DJD9). The experiment can be described thus: Pepsin inhibition using synthetic heptapeptide substrate Phe-Gly-His-Phe-(N02)-Phe-Ala- Phe-OMe. An outline of the steps: as §1
Sequence of Pepsin A (Homo sapiens, UniProt P0DJD9) (P0DJD9 whole entry): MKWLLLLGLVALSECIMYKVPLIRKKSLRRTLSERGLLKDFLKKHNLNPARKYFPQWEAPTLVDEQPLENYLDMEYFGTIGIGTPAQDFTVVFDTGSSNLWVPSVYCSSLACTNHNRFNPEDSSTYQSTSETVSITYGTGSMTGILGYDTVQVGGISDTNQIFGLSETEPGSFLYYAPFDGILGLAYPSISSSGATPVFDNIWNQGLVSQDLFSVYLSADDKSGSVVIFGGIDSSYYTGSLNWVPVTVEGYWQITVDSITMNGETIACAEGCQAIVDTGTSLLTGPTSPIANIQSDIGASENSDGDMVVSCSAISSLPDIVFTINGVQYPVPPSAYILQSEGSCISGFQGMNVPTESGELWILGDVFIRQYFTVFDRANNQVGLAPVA

Sequence of Pepsin A (Sus scrofa, UniProt P00791) (P00791 whole entry): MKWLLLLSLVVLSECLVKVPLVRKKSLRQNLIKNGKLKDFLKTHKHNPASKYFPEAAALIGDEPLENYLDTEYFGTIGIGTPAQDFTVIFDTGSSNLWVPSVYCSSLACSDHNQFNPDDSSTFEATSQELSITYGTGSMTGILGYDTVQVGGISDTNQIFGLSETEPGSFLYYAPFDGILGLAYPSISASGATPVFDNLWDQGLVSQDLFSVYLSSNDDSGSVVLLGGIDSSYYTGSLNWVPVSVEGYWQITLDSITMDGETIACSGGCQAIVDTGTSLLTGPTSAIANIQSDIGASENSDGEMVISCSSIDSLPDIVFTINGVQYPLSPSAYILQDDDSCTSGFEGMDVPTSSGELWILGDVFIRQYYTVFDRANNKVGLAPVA

In the case of `CC(C)CC(=O)N[C@@H](C(=O)N[C@@H](CC(C)C)C(O)CC(N)=O)C(C)C` (stereo partly drawn), the IC50 (in general, the concentration needed to halve the response being measured) in experiment [1] is over 330000 nM. In experiment [2], the Ki (commonly the equilibrium dissociation constant of an inhibitor or competing ligand from its target) is about 1000 nM.
In experiment [1], `CC(C)CCNC(=O)[C@@H](C)NC(=O)C[C@H](O)C(CC(C)C)NC(=O)CC(C)C` (stereo partly drawn) registered an IC50 of over 330000 nM. The Ki in experiment [2] was 350 nM.
Consider `CC(C)CCNC(=O)[C@H](C)NC(=O)C[C@H](O)C(CC(C)C)NC(=O)[C@H](NC(=O)CC(C)C)C(C)C` (stereo partly drawn), for which the Ki in experiment [2] turned out to be 1.1 nM.
As to `CC(C)CC(=O)N[C@@H](C(=O)N[C@@H](C(=O)NC(CC(C)C)[C@@H](O)CC(=O)N[C@H](C)C(=O)NC(CC(C)C)[C@@H](O)CO)C(C)C)C(C)C` (stereo partly drawn), the Ki in experiment [2] was 0.0457 nM.
Consider `CC(C)CCNC(=O)[C@H](C)NC(=O)C[C@H](O)NC(C(=O)[C@H](NC(=O)CC(C)C)C(C)C)c1ccccc1` (stereo partly drawn), for which, in experiment [2], the Ki amounted to 0.9 nM.
In turn, `CC(C)CCNC(=O)[C@H](C)NC(=O)C[C@@H](O)C(CC(C)C)NC(=O)[C@H](NC(=O)CC(C)C)C(C)C` (stereo partly drawn) registered a Ki in experiment [3] of 3000 nM.

For the origin of these results see ChEMBL document CHEMBL1121520, “Synthesis of analogues of the carboxyl protease inhibitor pepstatin. Effects of structure on inhibition of pepsin and renin” (J Med Chem, 1980).
